Laboratory results reported in ChEMBL document CHEMBL3091413, “Fine molecular tuning at position 4 of 2H-chromen-2-one derivatives in the search of potent and selective monoamine oxidase B inhibitors” (Eur J Med Chem, 2013).

Legend:
[1] = molecular target: T1, Amine oxidase [flavin-containing] B (Rattus norvegicus, UniProt P19643); experiment: Inhibition of Sprague-Dawley rat MAO-B using Kynuramine as substrate assessed as formation of 4-hydroxyquinoline preincubated for 5 mins prior to substrate addition measured for 5 mins by spectrophotometry
T1 sequence (P19643 whole entry): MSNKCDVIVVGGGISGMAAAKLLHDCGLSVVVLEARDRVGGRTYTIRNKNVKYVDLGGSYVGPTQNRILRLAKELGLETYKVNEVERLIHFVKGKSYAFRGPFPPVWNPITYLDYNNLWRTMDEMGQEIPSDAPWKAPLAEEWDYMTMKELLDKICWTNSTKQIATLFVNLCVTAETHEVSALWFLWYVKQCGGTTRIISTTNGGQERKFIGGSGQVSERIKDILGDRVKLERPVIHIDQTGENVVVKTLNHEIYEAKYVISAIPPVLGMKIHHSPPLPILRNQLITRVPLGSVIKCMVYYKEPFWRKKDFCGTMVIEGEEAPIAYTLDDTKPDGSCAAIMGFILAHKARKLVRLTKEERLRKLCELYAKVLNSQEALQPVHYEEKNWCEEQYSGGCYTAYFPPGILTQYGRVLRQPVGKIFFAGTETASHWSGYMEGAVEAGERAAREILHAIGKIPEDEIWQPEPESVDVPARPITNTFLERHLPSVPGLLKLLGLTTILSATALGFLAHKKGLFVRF

[2] = molecular target: T2, MAO-A (amine oxidase [flavin-containing] A) (Rattus norvegicus, UniProt P21396); experiment: Inhibition of Sprague-Dawley rat MAO-A using Kynuramine as substrate assessed as formation of 4-hydroxyquinoline at 10 uM preincubated for 5 mins prior to substrate addition measured for 5 mins by spectrophotometry; conditions: rat MAO-A enzyme preparation, probe kynuramine
T2 sequence (P21396 whole entry): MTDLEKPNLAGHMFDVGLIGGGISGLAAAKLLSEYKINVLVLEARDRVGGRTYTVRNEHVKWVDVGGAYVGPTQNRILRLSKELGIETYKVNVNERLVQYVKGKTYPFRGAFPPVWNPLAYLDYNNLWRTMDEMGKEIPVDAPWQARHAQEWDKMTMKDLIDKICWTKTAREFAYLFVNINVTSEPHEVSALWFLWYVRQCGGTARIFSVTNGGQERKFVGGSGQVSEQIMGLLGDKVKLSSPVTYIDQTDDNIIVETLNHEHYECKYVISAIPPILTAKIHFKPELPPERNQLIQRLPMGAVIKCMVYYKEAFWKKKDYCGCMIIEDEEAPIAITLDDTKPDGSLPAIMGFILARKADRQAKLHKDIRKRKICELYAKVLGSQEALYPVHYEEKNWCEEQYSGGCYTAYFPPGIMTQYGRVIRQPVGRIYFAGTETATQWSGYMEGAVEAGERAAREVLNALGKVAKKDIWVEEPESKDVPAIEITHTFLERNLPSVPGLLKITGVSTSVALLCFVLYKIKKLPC

Rattus norvegicus = species: Rattus norvegicus; experiment: Selectivity ratio for Sprague-Dawley rat MAO-B to Sprague-Dawley rat MAO-A
Method in brief: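 Selectivity index is pIC50 MAO-B minus pIC50 MAO-A (ΔpIC50), from the rat brain mitochondrial kynuramine assay.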

[3] = molecular target: T3, Amine oxidase [flavin-containing] A (Rattus norvegicus, UniProt P21396); experiment: Inhibition of Sprague-Dawley rat MAO-A using Kynuramine as substrate assessed as formation of 4-hydroxyquinoline preincubated for 5 mins prior to substrate addition measured for 5 mins by spectrophotometry
T3 sequence (P21396 whole entry): T2 sequence (P21396 whole entry)
Method in brief: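 Enzyme source: crude brain mitochondrial fraction from male Sprague-Dawley rats (200-250 g), decapitated. Brains were washed in ice-cold isotonic Na2HPO4/KH2PO4 buffer (pH 7.40) with sucrose, fractionated by differential centrifugation, and stored at -40 °C in isotonic phosphate buffer (pH 7.4) with KCl. Kynuramine oxidation to 4-hydroxyquinoline was monitored spectrophotometrically. Values are the mean of two or three independent experiments.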

Row | SMILES | IC50 ([1]; read-out: pIC50 (converted)) [µM] | inhibition at 5 min, 10 µM [2] [%] | Selectivity ratio (Rattus norvegicus) | IC50 ([1]; read-out: IC50) [µM] | IC50 [3] [µM]
1 | CCCCNCc1cc(=O)oc2cc(OCc3cccc(Cl)c3)ccc12 | 0.447 | 1.1 | – | – | –
2 | O=Cc1cc(=O)oc2cc(OCc3cccc(Cl)c3)ccc12 | 0.0525 | 14 | – | – | –
3 | O=c1cc(Oc2ccccc2)c2ccc(OCc3cccc(Cl)c3)cc2o1 | 4.07 | 0 | – | – | –
4 | O=c1cc(CN2CCCC2)c2ccc(OCc3cccc(Cl)c3)cc2o1 | 1.7 | 16 | – | – | –
5 | O=c1cc(CCl)c2ccc(OCc3cccc(Cl)c3)cc2o1 | 0.0437 | 21 | – | – | –
6 | O=c1cc(Nc2ccccc2)c2ccc(OCc3cccc(Cl)c3)cc2o1 | 9.77 | 0 | – | – | –
7 | CN(C)C(=O)Cc1cc(=O)oc2cc(OCc3cccc(Cl)c3)ccc12 | – | 0 | – | – | –
8 | N#Cc1cc(=O)oc2cc(OCc3cccc(Cl)c3)ccc12 | 0.102 | 23 | – | – | –
9 | NC(=O)COc1cc(=O)oc2cc(OCc3cccc(Cl)c3)ccc12 | 0.00331 | – | 7240 | 0.0031 | 24
10 | O=c1cc(O)c2ccc(OCc3cccc(F)c3)cc2o1 | 2.09 | 0 | – | – | –
11 | CCc1cc(=O)oc2cc(OCc3cccc(Cl)c3)ccc12 | 0.0288 | 48 | – | – | –
12 | CCNC(=O)Nc1cc(=O)oc2cc(OCc3cccc(Cl)c3)ccc12 | – | 0 | – | – | –
13 | CN(C)Cc1cc(=O)oc2cc(OCc3cccc(Cl)c3)ccc12 | – | 5.7 | – | – | –
14 | CN(C)C(=O)COc1cc(=O)oc2cc(OCc3cccc(Cl)c3)ccc12 | 0.501 | 10 | – | – | –
15 | O=c1cc(O)c2ccc(OCc3cccc(Cl)c3)cc2o1 | 0.479 | 6 | – | – | –
16 | CC(=O)c1cc(=O)oc2cc(OCc3cccc(Cl)c3)ccc12 | 0.0398 | 0 | – | – | –
17 | CCOC(=O)Nc1cc(=O)oc2cc(OCc3cccc(Cl)c3)ccc12 | 0.589 | 21 | – | – | –
18 | O=c1cc(C(F)(F)F)c2ccc(OCc3cccc(Cl)c3)cc2o1 | 0.871 | 16 | – | – | –
19 | NC(=O)c1cc(=O)oc2cc(OCc3cccc(Cl)c3)ccc12 | 0.234 | 14 | – | – | –
20 | CC(O)c1cc(=O)oc2cc(OCc3cccc(Cl)c3)ccc12 (centres undefined) | 0.0776 | 22 | – | – | –

Row | SMILES | IC50 ([1]; read-out: pIC50 (converted)) [µM] | inhibition at 5 min, 10 µM [2] [%] | Selectivity ratio (Rattus norvegicus) | IC50 ([1]; read-out: IC50) [µM] | IC50 [3] [µM]
21 | O=c1cc(CN2CCOCC2)c2ccc(OCc3cccc(Cl)c3)cc2o1 | 2.29 | 11 | – | – | –
22 | CC(C)Oc1cc(=O)oc2cc(OCc3cccc(Cl)c3)ccc12 | 24.5 | 3 | – | – | –
23 | O=C(O)c1cc(=O)oc2cc(OCc3cccc(Cl)c3)ccc12 | – | 0 | – | – | –
24 | O=c1cc(CO)c2ccc(OCc3cccc(Cl)c3)cc2o1 | 0.00525 | – | – | – | 10.2
25 | O=c1cc(/C=N/O)c2ccc(OCc3cccc(Cl)c3)cc2o1 | 0.219 | 48 | – | – | –
26 | CCNc1cc(=O)oc2cc(OCc3cccc(Cl)c3)ccc12 | 0.0282 | – | – | – | 9.33
27 | CNc1cc(=O)oc2cc(OCc3cccc(Cl)c3)ccc12 | 0.00871 | – | – | – | 4.07
28 | O=c1cc(O)c2ccc(OCc3ccccc3)cc2o1 | 9.12 | 2 | – | – | –
29 | O=C(COc1cc(=O)oc2cc(OCc3cccc(Cl)c3)ccc12)N1CCCCC1 | 38.9 | 9 | – | – | –
30 | CC(=O)Nc1cc(=O)oc2cc(OCc3cccc(Cl)c3)ccc12 | 0.0389 | – | – | – | 0.282
31 | O=C(COc1cc(=O)oc2cc(OCc3cccc(Cl)c3)ccc12)N1CCOCC1 | 12.9 | 3.2 | – | – | –
32 | CC(C)Nc1cc(=O)oc2cc(OCc3cccc(Cl)c3)ccc12 | 7.76 | 0 | – | – | –
33 | O=C(O)COc1cc(=O)oc2cc(OCc3cccc(Cl)c3)ccc12 | – | 0 | – | – | –
34 | O=c1cc(Cl)c2ccc(OCc3cccc(Cl)c3)cc2o1 | 0.0209 | – | – | – | 8.91
35 | COc1cc(=O)oc2cc(OCc3ccccc3)ccc12 | 0.1 | 22 | – | – | –
36 | CCCNCc1cc(=O)oc2cc(OCc3cccc(Cl)c3)ccc12 | 0.204 | 3.2 | – | – | –
37 | CCOC(=O)c1cc(=O)oc2cc(OCc3cccc(Cl)c3)ccc12 | 0.417 | 4.4 | – | – | –
38 | CNC(=O)COc1cc(=O)oc2cc(OCc3cccc(Cl)c3)ccc12 | 0.0339 | 11 | – | – | –
39 | Nc1cc(=O)oc2cc(OCc3cccc(Cl)c3)ccc12 | 0.0479 | – | – | – | 4.17
40 | Cc1cc(=O)oc2cc(OCc3cccc(Cl)c3)ccc12 | 0.00741 | – | – | – | 5.25

More lines, now with the values ahead:

Row | IC50 ([1]; read-out: pIC50 (converted)) [µM] | inhibition at 5 min, 10 µM [2] [%] | Selectivity ratio (Rattus norvegicus) | IC50 ([1]; read-out: IC50) [µM] | IC50 [3] [µM] | SMILES
41 | 0.49 | 0 | – | – | – | O=c1cc(O)c2ccc(OCc3cccc(Br)c3)cc2o1
42 | 0.0269 | 22 | – | – | – | CC(=O)COc1cc(=O)oc2cc(OCc3cccc(Cl)c3)ccc12
43 | 0.011 | 40 | – | – | – | CNCc1cc(=O)oc2cc(OCc3cccc(Br)c3)ccc12
44 | 0.0617 | 5.3 | – | – | – | CCCOc1cc(=O)oc2cc(OCc3cccc(Cl)c3)ccc12
45 | 0.115 | 2 | – | – | – | CCOc1cc(=O)oc2cc(OCc3cccc(Cl)c3)ccc12
46 | 0.0457 | 17 | – | – | – | N#CCOc1cc(=O)oc2cc(OCc3cccc(Cl)c3)ccc12
47 | 0.0741 | 0 | – | – | – | CCCOc1cc(=O)oc2cc(OCc3cccc(Br)c3)ccc12
48 | 0.00891 | – | – | – | 8.91 | NC(=O)COc1cc(=O)oc2cc(OCc3cccc(Br)c3)ccc12
49 | 1.82 | 0 | – | – | – | CCOC(=O)COc1cc(=O)oc2cc(OCc3cccc(Cl)c3)ccc12
50 | 0.575 | 0 | – | – | – | CCCOc1cc(=O)oc2cc(OCc3ccccc3)ccc12
51 | 0.00575 | 27 | – | – | – | COc1cc(=O)oc2cc(OCc3cccc(Br)c3)ccc12
52 | 0.1 | 23 | – | – | – | COCOc1cc(=O)oc2cc(OCc3cccc(Cl)c3)ccc12
53 | 0.316 | 8.6 | – | – | – | CSCOc1cc(=O)oc2cc(OCc3cccc(Cl)c3)ccc12
54 | 0.0363 | 49 | – | – | – | COc1cc(=O)oc2cc(OCc3cccc(F)c3)ccc12
55 | 0.759 | 0 | – | – | – | CCOc1cc(=O)oc2cc(OCc3ccccc3)ccc12
56 | 0.00776 | – | – | – | 11.7 | COc1cc(=O)oc2cc(OCc3cccc(Cl)c3)ccc12
57 | 0.126 | 2.5 | – | – | – | CCOc1cc(=O)oc2cc(OCc3cccc(Br)c3)ccc12
58 | 0.0141 | 49 | – | – | – | O=c1cc(CO)c2ccc(OCc3cccc(Br)c3)cc2o1
59 | 0.263 | 25 | – | – | – | CCOc1cc(=O)oc2cc(OCc3cccc(F)c3)ccc12
60 | 0.209 | 28 | – | – | – | O=c1cc(CCl)c2ccc(OCc3cccc(Br)c3)cc2o1
61 | 0.407 | 12 | – | – | – | CCCOc1cc(=O)oc2cc(OCc3cccc(F)c3)ccc12
